CAL PDZ FP-1 = untagged CAL PDZ binding inhibitors, primary screen, biochemical, fluorescence polarization, HTS; Golgi-associated PDZ and coiled-coil motif-containing protein (Homo sapiens), Q9HD26; purified CAL PDZ, TMR-peptide fluorescence polarization, 1 h; inhibition, % at 24.9 µM; 300,000 compounds, 0.92% hits; AID 602252, 2012;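 active = mean inhibition of at least 30% with at least half of replicates also reaching 30%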
DDE Tn7 FP inh = inhibitors of Tn7 peptide binding to fibrin DD(E), primary screen, biochemical, fluorescence polarization, human fibrin, Tn7 probe | FP displacement of FITC-Tn7 peptide from fibrin DD(E); 0% = median of compound wells per plate | Fibrinogen beta chain (Homo sapiens), P02675 | AID 720508, 2013 | 370,000 compounds, 0.13% hits | inhibition, % at 8.3 µM;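 active = inhibition above the mean of compounds falling within the control limits plus 3 SD of them, cut at about 14% in these data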
Target sequence (P02675 whole entry, looked up): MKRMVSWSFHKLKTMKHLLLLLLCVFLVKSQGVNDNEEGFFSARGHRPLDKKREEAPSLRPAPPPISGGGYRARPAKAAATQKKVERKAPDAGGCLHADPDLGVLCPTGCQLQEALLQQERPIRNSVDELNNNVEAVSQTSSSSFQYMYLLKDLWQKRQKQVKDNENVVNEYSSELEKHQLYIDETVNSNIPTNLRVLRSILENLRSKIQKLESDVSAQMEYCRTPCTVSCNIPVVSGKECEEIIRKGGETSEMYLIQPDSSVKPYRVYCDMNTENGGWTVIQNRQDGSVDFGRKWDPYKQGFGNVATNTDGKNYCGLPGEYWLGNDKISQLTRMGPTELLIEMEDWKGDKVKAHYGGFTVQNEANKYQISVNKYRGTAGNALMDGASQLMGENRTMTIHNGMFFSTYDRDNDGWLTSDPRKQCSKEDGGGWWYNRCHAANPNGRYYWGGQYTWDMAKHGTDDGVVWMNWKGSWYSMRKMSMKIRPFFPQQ
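Also added: labelled Tn7 tracer, 0.1 µM; Assay system: human fibrin DD(E) protein; Amount: 2 µM fibrin DD(E); Schedule: 10 min compound pre-incubation, 3 h probe incubation at room temperature; Repeats: one replicate per compound; Read-out basis: percent inhibition; Measured by: fluorescence polarization of the labelled Tn7 tracer.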
Tn6 DDE FP = inhibitors of Tn6 peptide binding to fibrin DD(E), primary screen, biochemical, fluorescence polarization, human fibrin, Tn6 probe | Fibrin DD(E) TRITC-Tn6 fluorescence polarization displacement | inhibition, % at 8.3 µM | 370,000 compounds, 0.21% hits | AID 720509, 2013;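 active = inhibition above a per-campaign cutoff: mean of compounds within control limits plus 3 SD, cut at about 15% in these data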
GRK2 inh = compounds blocking aptamer binding on GRK2 – biochemical, human GRK2, bead flow cytometry, HTS, primary screen; FAM-aptamer displacement from GRK2; inhibition of aptamer binding, % at 10 µM; 330,000 compounds, 0.59% hits;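 active = inhibition of aptamer binding above 40%, roughly 3 SD of noise, on plates passing a quality check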;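 note: median bead fluorescence of bound FAM aptamer so fluorescent compounds give negative values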
CAL PDZ FP-2 = CAL PDZ peptide-binding inhibitors, primary screen, biochemical, fluorescence polarization, Cer-tagged CAL PDZ, HTS; 330,000 compounds, 0.02% hits; purified CAL PDZ, TMR-peptide fluorescence polarization, 1 h; AID 504414, 2011; Golgi-associated PDZ and coiled-coil motif-containing protein (Homo sapiens), Q9HD26; inhibition, % at 20 µM;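 active = highest replicate inhibition of at least 40%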
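Material: tagged CAL PDZ domain; buffer or medium: 25 mM sodium phosphate pH 7.4, 150 mM NaCl, TCEP, IgG, Thesit; compound dosing: single point, 20 µM; schedule: 1 h incubation at room temperature before polarization reading; measured by: FP readout, S and P plane fluorescence; read-out basis: percent inhibition from loss of millipolarization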
ARNT TACC3 PPI = disruptors of ARNT/TACC3 protein interaction, primary screen, biochemical, AlphaScreen, single concentration. AlphaScreen His-ARNT PAS-B/GST-TACC3 binding, luminescence; TACC3 fragment carries E629A point mutation. 390,000 compounds, 0.66% hits. Transforming acidic coiled-coil-containing protein 3 (Homo sapiens), Q9Y6A5. inhibition, % at 9.99 µM. AID 623870, 2012;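 active = mean inhibition of replicates at least 50% and at least half of replicates each reaching 50%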
Hits are given with their value; . = inactive; / = no result shown; + = active, no number. Sampled rows, rich in hits. Any-hit rate of the full collection: about 1.8%.

SMILES	CAL PDZ FP-1	DDE Tn7 FP inh	Tn6 DDE FP	GRK2 inh	CAL PDZ FP-2	ARNT TACC3 PPI
CCOC(=O)c1cc(CC)sc1NC(=O)CN1C(=O)C(=O)N(CC(C)C)C1=O	/	.	.	.	.	.
Cc1ccc2nc(-c3ccc(NC(=S)NCCC(C)C)cc3)sc2c1	+	.	.	.	.	.
COc1ccc(OC)c(NC(=O)CC2SC(=N)N(c3ccccc3)C2=O)c1 (stereo not given)	+	.	.	.	.	.
O=C(N/N=C(\Cc1ncc[nH]1)c1ccccc1)c1ccncc1	.	.	.	.	.	64
Cc1cc(S(=O)(=O)N2c3ccc(F)cc3CCC2C)ccc1-n1cnnn1 (stereo not given)	/	.	.	.	.	.
COc1cccc(C#Cc2cnc3c(c2)C(=O)N([C@H](C)CO)C[C@@H](C)[C@H](CN(C)C(C)=O)O3)c1	/	/	/	/	/	.
O=C(Nc1ccc2c(c1)OCO2)c1cc(C2CCCN(C(=O)C3CCCCC3)C2)on1 (stereo not given)	/	.	.	/	/	/
CCN(CCC(=O)O)c1ccccc1	.	.	.	.	.	.
COCCCNC(=O)C1CC(=O)OC1c1ccc(OC)c(OC)c1 (stereo not given)	42	.	.	.	.	.
O=C(Nc1ccc(C(F)(F)F)cc1)N[C@@H]1C=C[C@@H](CC(=O)N2CCCCC2)O[C@H]1CO	/	/	/	/	/	46
CC=Cc1ccc2n(c1=O)C[C@H]1[C@H](CO)[C@@H](C(=O)NCC)N(CC3CCOCC3)[C@@H]21 (mixture of isomers)	/	/	/	/	/	.
C[C@H](CO)N1C[C@H](C)[C@H](CN(C)C(=O)Nc2ccc(F)cc2)Oc2ccc(NC(=O)CCN3CCOCC3)cc2C1=O	/	/	/	/	/	.
C[C@H]1CN([C@@H](C)CO)C(=O)c2cc(C#Cc3ccccn3)cnc2O[C@H]1CN(C)Cc1ccncc1	/	/	/	/	/	.
OCC1(Cc2ccc(Cl)cc2)CCN(Cc2ccc(F)c(F)c2)CC1	65.9	.	.	.	.	.
Cc1ccc(NC(=S)NC2CCN(Cc3ccccc3)CC2)cc1C	46.9	.	.	.	.	.
CC1=C(C(=O)OC(C)C)C(c2ccccc2Cl)CC(=O)N1 (stereo not given)	.	.	.	.	.	.
COc1ccccc1NC(=O)CSc1nnnn1-c1ccccc1OC	.	.	.	.	.	.
Cc1ccc(C)c(S(=O)(=O)Nc2cc(SCC(=O)O)c(O)c3ccccc23)c1	.	/	/	.	45.2	54.1
CC(=O)Nc1nnc(CCS(=O)(=O)c2ccc(Cl)cc2)s1	.	.	.	/	.	.
O=C(C[C@H]1C=C[C@@H](NC(=O)NC2CCCCC2)[C@H](CO)O1)NCc1ccccc1	/	/	/	/	/	.
C(=N\NC(=Nc1ccccc1)c1ccccn1)/c1ccccn1	.	.	.	.	.	87
c1ccc(-c2ccccc2OCCOCCN2CCc3ccccc3C2)cc1	75	.	.	.	.	.
COc1cc2[nH]c(=S)nc(NCCCOC(C)C)c2cc1OC	42.0	.	.	.	.	54.9
CCNC(=O)[C@H]1[C@H](CO)[C@H]2Cn3c(ccc(-c4ccc(OC)cc4)c3=O)[C@@H]1N2S(C)(=O)=O	/	/	/	/	/	.
O=C(CSc1n[nH]c(=O)n1C1CC1)Nc1ccccc1	.	.	.	.	.	.
SMILES	CAL PDZ FP-1	DDE Tn7 FP inh	Tn6 DDE FP	GRK2 inh	CAL PDZ FP-2	ARNT TACC3 PPI
N#Cc1ccc(C(=O)Nc2cccc(S(=O)(=O)NC3=NCCC3)c2)cc1	/	.	.	.	.	.
C[C@H](CO)N1C[C@H](C)[C@H](CN(C)C(=O)CCC(F)(F)F)OCCCC[C@H](C)Oc2ccc(NC(=O)CCC(F)(F)F)cc2C1=O	/	/	/	/	/	.
CCNC(=O)[C@H]1N[C@H]2c3ccc(-c4cccc(C(=O)N(C)C)c4)c(=O)n3C[C@H]2[C@@H]1CO	/	/	/	/	/	.
O=C(C[C@@H]1C=C[C@H](NC(=O)CC2CC2)[C@@H](CO)O1)NCc1ccc(-c2ccccc2)cc1	/	/	/	/	/	.
CC(Sc1nncs1)C(=O)Nc1ccc(S(=O)(=O)Nc2ncccn2)cc1 (stereo not given)	.	.	.	.	.	48
COC(=O)/C=C1\Nc2ccc(Cl)cc2C(=O)NC1=O	/	.	.	/	/	/
O=C(CSc1nc2ncccc2[nH]1)N1CCOCC1	/	.	.	/	/	/
CC(=O)Nc1ccc(NC(=O)COC(=O)COc2ccc3ccccc3c2)cc1	105	.	.	.	.	.
O=C(N/N=C/c1c[nH]c2ccccc12)c1[nH]c2ccc(Br)cc2c1-c1ccccc1	.	.	.	/	.	.
CC(C)(C)c1ccc(C(=O)NNc2ncccc2-n2cccc2)cc1	170	.	.	.	.	.
COc1ccc(CNC(=O)C2CCN(S(=O)(=O)c3cccc4nsnc34)CC2)cc1	37	.	.	.	.	.
O=C(NCCCn1ccnc1)c1sc2cc([N+](=O)[O-])ccc2c1Cl	/	.	.	/	/	/
Cc1sc(NC(=O)CN2CCCC2)nc1-c1ccc2c(c1)CCN2C(=O)c1cccc(F)c1	165	.	.	.	.	.
CC(C)CCNC(=O)C1CCCN(S(=O)(=O)c2ccc(-n3cnnn3)cc2)C1 (stereo not given)	.	.	.	.	.	.
CO[C@H]1CN(C)C(=O)c2ccc(NC(=O)C3CC3)cc2OC[C@@H](C)N(Cc2ccccc2)C[C@H]1C	/	/	/	/	/	.
Cc1c(NS(=O)(=O)c2cc(C(=O)NCc3cccnc3)ccc2Cl)c(=O)n(-c2ccccc2)n1C	82	.	.	.	.	.
C[C@@H]1CCCCO[C@@H](CN(C)S(C)(=O)=O)[C@H](C)CN([C@@H](C)CO)C(=O)c2cc(NC(=O)CCCN(C)C)ccc2O1	/	/	/	/	/	.
Cc1cccc(C)c1NC(=O)NCCCN1CCN(c2ccccc2)CC1	51.3	.	.	.	.	.
Cn1ncc(Cl)c1C(=O)N/N=C/c1ccccn1	.	.	.	.	.	66
Cc1ccc(Cn2ncc3c(NN)ncnc32)cc1	.	.	.	.	.	66.1
C[C@H]1CN([C@@H](C)CO)C(=O)c2cccc(NC(=O)c3nc4ccccc4s3)c2O[C@H]1CN(C)C(=O)Nc1ccc(C(F)(F)F)cc1	/	/	/	/	/	.
CCCn1c(SCC(=O)Nc2cc(Cl)ccc2OC)n[nH]c1=O	.	.	.	.	.	.
C[C@H]1CN([C@@H](C)CO)C(=O)c2cc(C#CCN(C)C)cnc2O[C@@H]1CN(C)C(=O)c1cccnc1	/	/	/	/	/	.

Source: PubChem BioAssay
